IC50, Activity and EC50 data for twelve molecules are collected here from ChEMBL document CHEMBL4184298, “Development of Potent Inhibitors of Receptor Tyrosine Kinases by Ligand-Based Drug Design and Target-Biased Phenotypic Screening” (J Med Chem, 2018).

The IC50 is the point on the concentration scale where inhibition reaches its midpoint. The EC50 is the concentration giving half of the maximal effect. The low end stands for greater potency, the high end for weaker potency.

Active and inactive are the calls of the source. The rule behind the calls is not given here. Bounds are passed on as bounds.

Experiment [1] concerns the target T1, Tyrosine-protein kinase receptor UFO (Homo sapiens, UniProt P30530).
T1 sequence (P30530 whole entry): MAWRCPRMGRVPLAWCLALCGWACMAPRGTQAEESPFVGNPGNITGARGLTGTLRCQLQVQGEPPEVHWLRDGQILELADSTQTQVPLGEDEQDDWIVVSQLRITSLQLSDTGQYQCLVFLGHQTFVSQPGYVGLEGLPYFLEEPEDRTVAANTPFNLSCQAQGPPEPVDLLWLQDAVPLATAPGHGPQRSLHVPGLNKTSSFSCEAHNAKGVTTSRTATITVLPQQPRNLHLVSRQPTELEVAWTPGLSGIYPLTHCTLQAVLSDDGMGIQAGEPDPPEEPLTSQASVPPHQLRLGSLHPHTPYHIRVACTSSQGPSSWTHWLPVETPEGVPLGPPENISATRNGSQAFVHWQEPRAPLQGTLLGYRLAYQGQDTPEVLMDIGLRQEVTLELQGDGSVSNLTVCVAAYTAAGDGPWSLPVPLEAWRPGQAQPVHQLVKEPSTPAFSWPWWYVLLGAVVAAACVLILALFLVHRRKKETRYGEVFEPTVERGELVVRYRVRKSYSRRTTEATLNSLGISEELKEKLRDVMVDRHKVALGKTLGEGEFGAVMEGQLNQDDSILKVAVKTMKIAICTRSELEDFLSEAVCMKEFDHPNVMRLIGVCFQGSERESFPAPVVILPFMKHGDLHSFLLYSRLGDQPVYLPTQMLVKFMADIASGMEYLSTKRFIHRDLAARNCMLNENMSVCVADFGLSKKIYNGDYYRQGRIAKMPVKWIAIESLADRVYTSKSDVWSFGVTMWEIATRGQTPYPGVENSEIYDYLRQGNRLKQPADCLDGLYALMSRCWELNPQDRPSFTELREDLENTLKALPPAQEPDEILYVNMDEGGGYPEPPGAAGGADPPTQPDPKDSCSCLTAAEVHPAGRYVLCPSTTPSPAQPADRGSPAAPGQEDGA
Briefly: Inhibition of wild-type human partial length AXL (R497 to Y821 residues) expressed in bacterial expression system using poly [Glu, Try] 4:1 as substrate in presence of [gamma-33P]ATP.

The target in experiment [2] is T2, Tyrosine-protein kinase Mer (Homo sapiens, UniProt Q12866).
T2 sequence (Q12866 whole entry): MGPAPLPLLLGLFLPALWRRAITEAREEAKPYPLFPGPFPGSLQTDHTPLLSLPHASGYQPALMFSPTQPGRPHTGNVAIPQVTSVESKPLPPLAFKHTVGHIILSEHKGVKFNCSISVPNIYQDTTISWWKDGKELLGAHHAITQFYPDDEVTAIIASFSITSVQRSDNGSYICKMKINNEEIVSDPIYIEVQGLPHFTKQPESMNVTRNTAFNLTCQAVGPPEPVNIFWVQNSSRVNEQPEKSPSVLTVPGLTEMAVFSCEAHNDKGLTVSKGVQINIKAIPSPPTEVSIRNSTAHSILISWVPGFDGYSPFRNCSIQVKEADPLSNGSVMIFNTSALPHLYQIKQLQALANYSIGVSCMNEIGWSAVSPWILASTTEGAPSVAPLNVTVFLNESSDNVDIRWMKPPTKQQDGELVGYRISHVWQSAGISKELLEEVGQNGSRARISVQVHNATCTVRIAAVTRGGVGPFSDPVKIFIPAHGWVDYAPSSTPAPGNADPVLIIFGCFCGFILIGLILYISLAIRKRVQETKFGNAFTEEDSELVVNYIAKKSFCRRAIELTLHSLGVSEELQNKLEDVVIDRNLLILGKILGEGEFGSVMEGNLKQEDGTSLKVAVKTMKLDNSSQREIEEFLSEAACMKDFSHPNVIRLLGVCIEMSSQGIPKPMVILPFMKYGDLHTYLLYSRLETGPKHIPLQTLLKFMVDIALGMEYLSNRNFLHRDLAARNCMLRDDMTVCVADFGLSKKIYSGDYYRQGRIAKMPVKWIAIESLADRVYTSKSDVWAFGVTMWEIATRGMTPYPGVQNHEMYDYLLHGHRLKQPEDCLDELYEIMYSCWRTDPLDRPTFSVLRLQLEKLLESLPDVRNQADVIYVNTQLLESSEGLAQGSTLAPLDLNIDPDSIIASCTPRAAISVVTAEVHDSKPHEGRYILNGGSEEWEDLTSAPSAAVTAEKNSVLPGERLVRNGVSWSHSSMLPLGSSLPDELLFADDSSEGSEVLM
Put plainly: Inhibition of wild-type human partial length MER (R557 to L884 residues) expressed in bacterial expression system using poly [Glu, Try] 4:1 as substrate in presence of [gamma-33P]ATP.

Experiment [3] has as its target RAC-alpha serine/threonine-protein kinase (Homo sapiens, UniProt P31749). Put plainly: Inhibition of AKT (unknown origin) using poly [Glu, Try] 4:1 as substrate in presence of [gamma-33P]ATP. Summed up: (§1)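 Radiometric assay on recombinant kinase: ³³P incorporation into the kinase substrate was measured and activity was expressed relative to a DMSO control.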
Experiment [4] has as its target Vascular endothelial growth factor receptor 2 (Homo sapiens, UniProt P35968). Put plainly: Inhibition of wild-type human partial length VEGFR2 (R787 to P1253 residues) expressed in mammalian expression system using poly [Glu, Try] 4:1 as substrate in presence of [gamma-33P]ATP.
Experiment [5] deals with Proto-oncogene tyrosine-protein kinase Src (Homo sapiens, UniProt P12931). Briefly: Inhibition of wild-type human partial length SRC (L240 to L536 residues) expressed in bacterial expression system using poly [Glu, Try] 4:1 as substrate in presence of [gamma-33P]ATP.
Sequence of Proto-oncogene tyrosine-protein kinase Src (P12931 2-536 limits assumed): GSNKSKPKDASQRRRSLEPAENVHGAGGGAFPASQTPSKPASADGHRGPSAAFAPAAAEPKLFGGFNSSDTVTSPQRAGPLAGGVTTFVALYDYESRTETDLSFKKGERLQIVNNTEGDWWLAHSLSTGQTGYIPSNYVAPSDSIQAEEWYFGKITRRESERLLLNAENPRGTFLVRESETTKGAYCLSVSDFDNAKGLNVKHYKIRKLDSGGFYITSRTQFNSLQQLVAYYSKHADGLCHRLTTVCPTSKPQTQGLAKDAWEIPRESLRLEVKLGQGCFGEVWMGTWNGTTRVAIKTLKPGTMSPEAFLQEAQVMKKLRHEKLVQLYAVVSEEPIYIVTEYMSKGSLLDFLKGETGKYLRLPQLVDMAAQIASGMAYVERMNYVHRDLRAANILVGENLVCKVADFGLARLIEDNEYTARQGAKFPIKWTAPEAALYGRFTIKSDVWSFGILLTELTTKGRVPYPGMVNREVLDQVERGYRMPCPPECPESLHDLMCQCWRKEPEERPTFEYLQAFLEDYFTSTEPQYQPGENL
For experiment [6], the species on record is Mus musculus. Briefly: (§2) Antiproliferative activity against mouse AXL-positive Breast cancer cells after 5 days by PrestoBlue assay. The class given is functional. Summed up: (§3)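 Cell proliferation: AXL+ cells were exposed to 8-point half-log dilutions (0.03–100 μM). Viability was read with PrestoBlue reagent on day 5.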
Experiment [7] deals with Epidermal growth factor receptor (Homo sapiens, UniProt P00533). Put plainly: Inhibition of wild-type human partial length EGFR (R669 to V1011 residues) expressed in bacterial expression system using poly [Glu, Try] 4:1 as substrate in presence of [gamma-33P]ATP. The method in brief:
as §1

The target of experiment [8] is Receptor-type tyrosine-protein kinase FLT3 (Homo sapiens, UniProt P36888, D835Y). Briefly: Inhibition of human partial length FLT3 D835Y mutant (Q580 to Y969 residues) expressed in bacterial expression system using poly [Glu, Try] 4:1 as substrate in presence of [gamma-33P]ATP. The method in brief: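 Recombinant kinase assays were run radiometrically by an outside contract service. Activity was read as 33P incorporation into each kinase's substrate and expressed relative to a DMSO control.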

The subject of experiment [9] is MV4-11. Briefly: Antiproliferative activity against human MV4-11 cells after 5 days by PrestoBlue assay. It counts as functional, cell-based.
For experiment [10], the target named is Platelet-derived growth factor receptor alpha (Homo sapiens, UniProt P16234). Put plainly: Inhibition of wild-type human partial length PDGFRA (V575 to D1002 residues) expressed in mammalian expression system using poly [Glu, Try] 4:1 as substrate in presence of [gamma-33P]ATP. The method in brief: as §1
Sequence of Platelet-derived growth factor receptor alpha (P16234 whole entry, the tested form may be a part): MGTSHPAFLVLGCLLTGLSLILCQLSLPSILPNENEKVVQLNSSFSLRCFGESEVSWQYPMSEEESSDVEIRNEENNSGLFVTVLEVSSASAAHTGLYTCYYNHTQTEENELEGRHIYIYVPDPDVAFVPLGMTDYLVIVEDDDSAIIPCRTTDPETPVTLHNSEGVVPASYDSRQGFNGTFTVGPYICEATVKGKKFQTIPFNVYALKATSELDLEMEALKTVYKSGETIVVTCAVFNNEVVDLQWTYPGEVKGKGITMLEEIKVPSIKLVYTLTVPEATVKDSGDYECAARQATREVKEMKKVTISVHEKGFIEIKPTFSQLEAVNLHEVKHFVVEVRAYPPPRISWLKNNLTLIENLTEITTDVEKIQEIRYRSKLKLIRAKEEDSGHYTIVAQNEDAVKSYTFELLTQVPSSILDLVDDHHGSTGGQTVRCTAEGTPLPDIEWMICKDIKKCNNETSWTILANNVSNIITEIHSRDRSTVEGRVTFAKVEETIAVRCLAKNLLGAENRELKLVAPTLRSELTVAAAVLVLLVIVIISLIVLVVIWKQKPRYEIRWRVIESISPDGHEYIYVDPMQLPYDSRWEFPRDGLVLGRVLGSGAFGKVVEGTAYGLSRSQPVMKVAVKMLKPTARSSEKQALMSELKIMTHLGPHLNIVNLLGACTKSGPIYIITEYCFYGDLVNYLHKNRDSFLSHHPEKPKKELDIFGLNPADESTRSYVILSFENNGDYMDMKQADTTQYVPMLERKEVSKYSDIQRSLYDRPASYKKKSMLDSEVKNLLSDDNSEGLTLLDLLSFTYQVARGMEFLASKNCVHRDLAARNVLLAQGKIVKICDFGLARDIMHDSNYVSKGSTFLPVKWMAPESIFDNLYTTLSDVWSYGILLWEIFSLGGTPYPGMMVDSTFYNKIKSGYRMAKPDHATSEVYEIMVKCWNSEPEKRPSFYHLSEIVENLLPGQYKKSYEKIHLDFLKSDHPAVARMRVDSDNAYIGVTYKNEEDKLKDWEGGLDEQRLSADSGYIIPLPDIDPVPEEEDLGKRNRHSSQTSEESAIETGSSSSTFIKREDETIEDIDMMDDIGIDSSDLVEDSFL
The nature of experiment [11]: as §2. It counts as functional. The conditions noted are these: 120 h. The method in brief: as §3

Sequence of RAC-alpha serine/threonine-protein kinase (P31749 whole entry, the tested form may be a part): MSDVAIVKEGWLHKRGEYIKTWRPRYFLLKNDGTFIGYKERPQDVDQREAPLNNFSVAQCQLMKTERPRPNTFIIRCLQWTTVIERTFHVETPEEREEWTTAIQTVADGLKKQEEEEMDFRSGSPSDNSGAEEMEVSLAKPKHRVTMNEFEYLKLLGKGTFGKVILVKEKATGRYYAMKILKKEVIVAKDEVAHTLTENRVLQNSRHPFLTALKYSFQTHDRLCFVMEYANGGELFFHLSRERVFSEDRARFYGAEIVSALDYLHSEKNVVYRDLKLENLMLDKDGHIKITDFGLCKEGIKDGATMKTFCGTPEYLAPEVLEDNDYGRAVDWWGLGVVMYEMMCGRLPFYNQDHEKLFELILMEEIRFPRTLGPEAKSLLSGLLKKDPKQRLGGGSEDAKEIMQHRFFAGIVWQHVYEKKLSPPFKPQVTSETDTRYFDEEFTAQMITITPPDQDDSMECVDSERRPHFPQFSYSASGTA
Sequence of Vascular endothelial growth factor receptor 2 (P35968 whole entry, the tested form may be a part): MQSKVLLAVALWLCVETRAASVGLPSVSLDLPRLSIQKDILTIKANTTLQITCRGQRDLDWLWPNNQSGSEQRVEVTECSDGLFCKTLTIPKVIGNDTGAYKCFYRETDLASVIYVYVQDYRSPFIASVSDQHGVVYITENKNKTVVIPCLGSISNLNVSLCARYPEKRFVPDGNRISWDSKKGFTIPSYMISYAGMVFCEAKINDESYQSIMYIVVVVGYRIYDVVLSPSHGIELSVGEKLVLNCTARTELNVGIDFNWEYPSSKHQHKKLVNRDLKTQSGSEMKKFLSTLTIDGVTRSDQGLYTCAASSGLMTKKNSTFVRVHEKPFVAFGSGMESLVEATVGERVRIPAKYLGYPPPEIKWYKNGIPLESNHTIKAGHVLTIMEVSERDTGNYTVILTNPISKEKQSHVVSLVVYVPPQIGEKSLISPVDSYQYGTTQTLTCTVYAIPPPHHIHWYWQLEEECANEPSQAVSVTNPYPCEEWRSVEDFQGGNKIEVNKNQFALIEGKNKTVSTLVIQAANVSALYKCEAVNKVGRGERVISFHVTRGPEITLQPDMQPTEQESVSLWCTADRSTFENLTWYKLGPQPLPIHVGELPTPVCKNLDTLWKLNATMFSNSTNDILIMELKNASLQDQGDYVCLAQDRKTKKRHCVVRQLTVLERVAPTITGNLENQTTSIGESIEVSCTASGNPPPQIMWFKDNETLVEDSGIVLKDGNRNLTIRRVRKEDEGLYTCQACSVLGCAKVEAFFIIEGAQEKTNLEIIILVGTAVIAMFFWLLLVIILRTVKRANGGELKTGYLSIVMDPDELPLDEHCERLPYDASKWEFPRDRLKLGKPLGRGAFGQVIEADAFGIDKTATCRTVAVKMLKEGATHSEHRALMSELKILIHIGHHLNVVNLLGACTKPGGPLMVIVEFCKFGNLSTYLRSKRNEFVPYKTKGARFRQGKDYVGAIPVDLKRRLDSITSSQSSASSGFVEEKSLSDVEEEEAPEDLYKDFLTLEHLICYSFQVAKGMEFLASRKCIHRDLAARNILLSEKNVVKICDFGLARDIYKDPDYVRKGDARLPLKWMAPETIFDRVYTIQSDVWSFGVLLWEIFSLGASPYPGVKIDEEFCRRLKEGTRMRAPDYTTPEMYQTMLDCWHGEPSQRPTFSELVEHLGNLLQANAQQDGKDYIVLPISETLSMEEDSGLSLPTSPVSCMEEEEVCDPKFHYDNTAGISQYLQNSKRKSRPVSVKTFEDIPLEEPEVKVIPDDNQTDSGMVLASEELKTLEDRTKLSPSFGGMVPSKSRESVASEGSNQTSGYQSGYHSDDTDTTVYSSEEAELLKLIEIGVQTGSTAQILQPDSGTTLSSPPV
Sequence of Epidermal growth factor receptor (P00533 whole entry, the tested form may be a part): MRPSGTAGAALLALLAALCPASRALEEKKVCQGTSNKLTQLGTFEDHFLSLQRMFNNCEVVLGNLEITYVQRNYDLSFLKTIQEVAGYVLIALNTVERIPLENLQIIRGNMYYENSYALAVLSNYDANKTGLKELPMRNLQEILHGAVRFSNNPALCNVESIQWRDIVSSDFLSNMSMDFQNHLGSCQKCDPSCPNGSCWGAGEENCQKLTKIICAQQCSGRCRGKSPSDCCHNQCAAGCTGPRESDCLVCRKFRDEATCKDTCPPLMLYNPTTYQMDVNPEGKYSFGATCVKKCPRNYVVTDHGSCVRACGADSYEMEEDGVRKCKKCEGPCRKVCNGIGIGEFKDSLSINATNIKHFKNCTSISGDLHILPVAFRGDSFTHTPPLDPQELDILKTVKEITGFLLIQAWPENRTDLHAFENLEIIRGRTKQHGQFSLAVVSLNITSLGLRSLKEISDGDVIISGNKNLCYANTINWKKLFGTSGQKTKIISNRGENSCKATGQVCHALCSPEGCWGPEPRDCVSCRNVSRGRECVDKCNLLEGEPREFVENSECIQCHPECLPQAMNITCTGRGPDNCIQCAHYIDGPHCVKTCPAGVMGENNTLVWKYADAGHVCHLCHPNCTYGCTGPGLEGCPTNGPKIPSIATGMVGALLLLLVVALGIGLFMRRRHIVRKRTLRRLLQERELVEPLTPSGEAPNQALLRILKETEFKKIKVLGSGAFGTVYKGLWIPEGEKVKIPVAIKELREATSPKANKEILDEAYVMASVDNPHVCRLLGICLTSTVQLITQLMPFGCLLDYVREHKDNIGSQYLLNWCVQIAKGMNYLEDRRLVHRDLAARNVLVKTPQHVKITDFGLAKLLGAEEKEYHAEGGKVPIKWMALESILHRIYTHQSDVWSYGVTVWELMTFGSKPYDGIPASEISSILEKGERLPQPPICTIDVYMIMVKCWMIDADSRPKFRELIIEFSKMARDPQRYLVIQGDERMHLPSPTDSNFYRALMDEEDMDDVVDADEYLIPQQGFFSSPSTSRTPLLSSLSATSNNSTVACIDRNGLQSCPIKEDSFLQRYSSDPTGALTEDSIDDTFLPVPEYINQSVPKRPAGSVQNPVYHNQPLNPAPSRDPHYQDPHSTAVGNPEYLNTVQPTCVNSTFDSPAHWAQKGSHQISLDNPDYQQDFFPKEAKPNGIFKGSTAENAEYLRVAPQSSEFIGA

As to `CNc1ncc2c(-c3ccc(N4CCN(C(=O)C(C)(C)C)CC4)nc3)nn(CC3CCCC3)c2n1`, the IC50 in experiment [1] was 7.2 µM; in [2], over 10 µM; in [3] it was over 10 µM; in experiment [4] it was over 10 µM; in experiment [5] it was over 10 µM.
As for `CCN1CCN(c2ccc(-c3nn(Cc4cn(Cc5ccccc5)nn4)c4nc(NC)ncc34)cn2)CC1`, the IC50 in experiment [1] was over 10 µM; in experiment [2], over 10 µM; in experiment [3], 1.9 µM; in experiment [4] it was 7.7 µM; in experiment [5], over 10 µM. Further, the outcome in [6] was inactive.
Take `CNc1ncc2c(-c3ccc(N4CCN(C)CC4)nc3)nn(CC3CCCC3)c2n1`: the IC50 was 0.07 µM in experiment [1]; 0.48 µM in experiment [2]; over 10 µM in experiment [3]; over 10 µM in [7]; 0.4 µM in experiment [4]; 0.8 µM in experiment [5]. Also, the IC50 stood at 0.012 µM in [8] and 0.99 µM in experiment [10]. The result in [9] was Active.
Turning to `CNc1ncc2c(-c3ccc(OC)cc3)nn(CC3OCCO3)c2n1`, the IC50 in [1] is 1.3 µM; in experiment [2], 8.7 µM; in experiment [3] it was over 10 µM; in [4], 7.5 µM; in experiment [5], 7.2 µM. This molecule yielded an EC50 in [11] of at most 10 µM.
Turning to `Nc1nc(Nc2ccc3c(c2)CC[C@@H](N2CCCC2)CC3)nn1-c1cc2c(nn1)-c1ccccc1CCC2` [BEMCENTINIB], the IC50 was over 10 µM in experiment [3], 3.9 µM in [7], 0.002 µM in experiment [8] and 0.02 µM in experiment [10]. In [9], the result was Active.
Turning to `CNc1ncc2c(-c3ccc(N4CCNCC4)nc3)nn(CC3CCCC3)c2n1`, the IC50 in [1] is 0.12 µM; in [2] it was 0.64 µM; in experiment [3] it was over 10 µM; in experiment [4], 0.69 µM; in [5] it was 1.1 µM. This molecule also returned a half-maximal effective concentration (EC50) in experiment [11] of 0.83 µM.
As to `CNc1ncc2c(-c3ccc(N4CCNCC4)cc3)nn(Cc3cn(Cc4ccccc4)nn3)c2n1`, the IC50 in experiment [1], in experiment [2], in [3], in experiment [4] and in experiment [5] was over 10 µM in each case. In experiment [6], the result was inactive.
`CCN1CCN(c2ccc(-c3nn(CC4CCCC4)c4nc(NC)ncc34)cn2)CC1`: the IC50 in [1] is 0.26 µM; in experiment [2], 2.5 µM; in [3], over 10 µM; in experiment [4], 1.9 µM; in experiment [5], 3.6 µM.
Take `CNc1ncc2c(-c3ccc(N4CCNCC4)nc3)nn(CC3OCCO3)c2n1`: the IC50 in experiment [1] is 0.53 µM; in experiment [2], 6.2 µM; in experiment [3], over 10 µM; in experiment [4] it was 4.5 µM; in experiment [5], 0.89 µM. Moreover, in experiment [11], the EC50 is at most 10 µM.
For `CNc1ncc2c(-c3ccc(N4CCN(C)CC4)nc3)nn(Cc3cn(Cc4ccccc4)nn3)c2n1`, the IC50 in experiment [1] was 0.38 µM; in experiment [2] it was 2 µM; in [3] it was over 10 µM; in experiment [4] it was 7.6 µM; in [5], 8.3 µM. The outcome in [6] was inactive.
For `CNc1ncc2c(-c3ccc(N4CCN(C(=O)C(C)(C)C)CC4)nc3)nn(Cc3cn(Cc4ccccc4)nn3)c2n1`, the IC50 in experiment [1] was 0.76 µM; in experiment [2], 5.4 µM; in experiment [3], over 10 µM; in [4], over 10 µM; in experiment [5], over 10 µM. Moreover, the result in experiment [6] was inactive.
For `CNc1ncc2c(-c3ccc(N4CCNCC4)nc3)nn(Cc3cn(-c4ccsc4C(=O)OC)nn3)c2n1`, the IC50 is 0.78 µM in experiment [1]; 8.9 µM in [2]; over 10 µM in experiment [3]; over 10 µM in experiment [4]; over 10 µM in experiment [5]. Further, the outcome in [6] was Active.
